# Source: ChEMBL document CHEMBL4038311, “An Ursolic Acid Derived Small Molecule Triggers Cancer Cell Death through Hyperstimulation of Macropinocytosis” (J Med Chem, 2017)
# Active and inactive are the calls of the source. The rule behind the calls is not given here.
# Tests used:
# SK-N-MC [1] = test: Anticancer activity against human SK-N-MC cells assessed as vacuole formation at 20 uM after 24 hrs by phase contrast microscopic analysis; assay type: functional, cell-based
# SK-N-MC [2] = test: Anticancer activity against human SK-N-MC cells assessed as cell viability after 48 hrs by CCK8 assay; assay type: functional, cell-based
# How it was run: (§1)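 Seeded at 1000 cells/well in DMEM with 10% FBS at 37 °C, 5% CO2, overnight pre-incubation. Serial dilutions from a 100 mM DMSO stock gave final 0–50 µM, with 48 h exposure. CCK-8 read at 450 nm. IC50 fitted against DMSO control, given with s.d., n = 3 independent experiments.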
# [3] = Cytotoxicity against HDF assessed as vacuole formation at 20 uM after 24 hrs by phase contrast microscopic analysis relative to control; assay type: cell-based; details: human
# How it was run: (§2)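 C2C12 or HDF cells given 20 µM or 0.1% DMSO for 24 h, then imaged live by phase-contrast microscopy.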
# HeLa [4] = test: Anticancer activity against human HeLa cells assessed as vacuole formation at 20 uM after 24 hrs by phase contrast microscopic analysis; assay type: functional, cell-based
# HeLa [5] = test: Induction of apoptosis in human HeLa cells assessed as pyknotic chromatin formation at 20 uM after 24 hrs by transmission electron microscopic analysis; assay type: functional, cell-based
# How it was run: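 HeLa exposed to 20 µM for 24 h, then fixed, dehydrated and resin-embedded. Ultrathin sections on copper grids stained with uranyl acetate and lead citrate, then examined by TEM.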
# HeLa [6] = test: Induction of autophagy in human HeLa cells assessed as LC3-2 accumulation at 20 uM preincubated cells with 3-MA followed by compound addition measured after 24 hrs by Western blot analysis; assay type: functional, cell-based
# How it was run: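 HeLa pretreated 1 h with or without 3-MA, then 20 µM for 24 h. Lysed in RIPA with protease inhibitors, protein by BCA, SDS-PAGE onto PVDF. Blocked 5% milk, anti-LC3 overnight at 4 °C, secondary 2 h at RT. Infrared imaging, GAPDH loading control.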
# HeLa [7] = test: Induction of macropinocytosis in human HeLa cells assessed as lucifer yellow accumulation in phase-lucent vacuole at 20 uM after 24 hrs by confocal microscopic analysis; assay type: functional, cell-based
# HeLa [8] = test: Anticancer activity against human HeLa cells assessed as decrease in cell viability at 20 uM preincubated cells with 3-MA followed by compound addition measured after 24 to 48 hrs by CCK8 assay; assay type: functional, cell-based
# How it was run: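 HeLa cells pretreated 1 h with or without 3-MA, then exposed to 20 µM or 0.1% DMSO for 24 h or 48 h. Viability by CCK-8 absorbance at 450 nm.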
# HeLa [9] = test: Induction of methuosis in human HeLa cells assessed as decrease in cell viability preincubated cells with actin inhibitor cytochalasin D for 1 hr followed by compound addition measured after 48 hrs by CCK8 assay; assay type: functional, cell-based
# HeLa [10] = test: Induction of apoptosis in human HeLa cells assessed as increase in cleaved caspase-3 levels at 20 to 30 uM after 24 hrs by Western blot analysis; assay type: functional, cell-based
# How it was run: (§3)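 HeLa given indicated concentrations. RIPA lysates, BCA-quantified, SDS-PAGE and PVDF transfer. Anti-caspase-3 or anti-PARP1 applied overnight at 4 °C after 1 h 5% milk block, secondary 2 h at RT. Infrared imaging, GAPDH as loading control.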
# HeLa [11] = test: Induction of apoptosis in human HeLa cells assessed as increase in cleaved PARP1 levels at 20 to 30 uM after 24 to 48 hrs by Western blot analysis; assay type: functional, cell-based; how it was run: as §3
# HeLa [12] = test: Induction of apoptosis in human HeLa cells assessed as increase in cleaved caspase-3 levels at 30 to 100 uM after 48 hrs by Western blot analysis; assay type: functional, cell-based; how it was run: as §3
# C2C12 = test: Cytotoxicity against mouse C2C12 cells assessed as vacuole formation at 20 uM after 24 hrs by phase contrast microscopic analysis relative to control; assay type: cell-based; details: c2c12, 24 h; how it was run: as §2
# HT-1080 = test: Anticancer activity against human HT1080 cells assessed as vacuole formation at 20 uM after 24 hrs by phase contrast microscopic analysis; assay type: functional, cell-based
# HepG2 [13] = test: Anticancer activity against human HepG2 cells assessed as cell viability at 20 uM after 48 hrs by CCK8 assay relative to control; assay type: functional; details: HepG2, 48 h, read-out: Activity
# How it was run: (§4)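 Cells (5000/well, pre-incubated overnight) exposed to 20 µM for 48 h. CCK-8 absorbance read at 450 nm. Viability given as percent of vehicle (DMSO) control, mean ± SD. Six parallel wells per condition, at least three independent repeats.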
# HeLa [14] = test: Induction of macropinocytosis in human HeLa cells assessed as formation of mitochondrial degradative compartments at 20 uM after 24 hrs by Mitotracker red staining-based confocal microscopic analysis; assay type: functional, cell-based
# How it was run: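 HeLa given 20 µM for 24 h, then labelled live with 50 nM LysoTracker Red (30 min) or 200 nM MitoTracker Red CMXRos (1 h) in medium, after Lucifer yellow loading. Imaged live by confocal microscopy.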
# MCF7 = test: Anticancer activity against human MCF7 cells assessed as cell viability after 48 hrs by CCK8 assay; assay type: functional, cell-based; details: MCF7, 48 h; how it was run: as §1
# HeLa [15] = test: Anticancer activity against human HeLa cells assessed as cell viability at 20 uM after 48 hrs by CCK8 assay relative to control; assay type: functional; details: read-out: Activity; how it was run: as §4
# HeLa [16] = test: Anticancer activity against human HeLa cells assessed as cell viability at 20 uM after 24 to 72 hrs by CCK8 assay relative to control; assay type: functional; details: read-out: Activity
# How it was run: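 HeLa cells seeded at 5000/well and pre-incubated overnight, then exposed to 20 µM. CCK-8 absorbance at 450 nm read at 24, 48 and 72 h, relative to DMSO-treated control. Six wells per condition, experiments repeated at least three times.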
# HeLa [17] = test: Induction of methuosis in human HeLa cells assessed as increase in vacuole formation preincubated cells with dynamin inhibitor dynasore for 1 hr followed by compound addition measured after 24 hrs by phase contrast microscopic analysis; assay type: functional, cell-based
# How it was run: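 HeLa cells grown in DMEM with 10% FBS, 100 U/ml penicillin and 100 µg/ml streptomycin at 37 °C, 5% CO2 humidified air. The inhibitor was added before compound exposure. Vacuolization was judged in live cells by phase-contrast microscopy.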
# HeLa [18] = test: Anticancer activity against human HeLa cells assessed as vacuole formation preincubated cells with 3-MA followed by compound addition measured after 24 hrs by phase contrast microscopic analysis; assay type: functional, cell-based
# How it was run: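 HeLa cells pretreated 1 h with or without 3-MA before compound or DMSO. Phase-contrast images obtained after 24 h.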
# SK-N-MC [19] = test: Anticancer activity against human SK-N-MC cells assessed as cell viability at 20 uM after 48 hrs by CCK8 assay relative to control; assay type: functional; details: read-out: Activity; how it was run: as §4
# HeLa [20] = test: Anticancer activity against human HeLa cells assessed as vacuole formation at 20 uM after 12 hrs by phase contrast microscopic analysis; assay type: functional, cell-based
# HeLa [21] = test: Anticancer activity against human HeLa cells assessed as cell viability after 48 hrs by CCK8 assay; assay type: functional, cell-based; how it was run: as §1
# HepG2 [22] = test: Anticancer activity against human HepG2 cells assessed as cell viability after 48 hrs by CCK8 assay; assay type: functional, cell-based; details: HepG2, 48 h; how it was run: as §1
# HeLa [23] = test: Anticancer activity against human HeLa cells assessed as vacuole formation at 20 uM preincubated cells with Z-VAD-FMK for 1 hr followed by compound addition measured after 24 hrs by phase contrast microscopic analysis; assay type: functional, cell-based
# How it was run: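 HeLa pretreated 1 h with or without z-VAD-FMK, then given 20 µM or DMSO. Phase-contrast images taken at 24 h.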
compound,measurement,setting,value
C[C@H]1[C@H](C)CC[C@]2(C(=O)O)CC[C@]3(C)C(=CC[C@@H]4[C@@]5(C)Cc6cnn(-c7ccc(C#N)cc7)c6C(C)(C)[C@@H]5CC[C@]43C)[C@H]12,Activity,SK-N-MC [1],Active
same,IC50,SK-N-MC [2],17.1 µM
same,Activity,[3],Toxic
same,Activity,HeLa [4],Active
same,Activity,HeLa [5],inactive
same,Activity,HeLa [6],inactive
same,Activity,HeLa [7],Active
same,Activity,HeLa [8],Active
same,Activity,HeLa [9],inactive
same,Activity,HeLa [10],Active
same,Activity,HeLa [11],Active
same,Activity,HeLa [12],Active
same,Activity,C2C12,Toxic
same,Activity,HT-1080,Active
same,viability at 20 µM,HepG2 [13],27.9%
same,Activity,HeLa [14],Active
same,IC50,MCF7,17.6 µM
same,viability at 20 µM,HeLa [15],18.6%
same,viability at 20 µM,HeLa [16],74.2%
same,Activity,HeLa [17],inactive
same,Activity,HeLa [18],Active
same,viability at 20 µM,SK-N-MC [19],28.6%
same,Activity,HeLa [20],Active
same,IC50,HeLa [21],15.1 µM
same,IC50,HepG2 [22],16.6 µM
same,Activity,HeLa [23],Active
